The results in this text go back to ChEMBL document CHEMBL4513216, “Probing the Open Global Health Chemical Diversity Library for Multistage-Active Starting Points for Next-Generation Antimalarials” (ACS Infect Dis, 2020).

The data set is described as follows: Toxicity liver stage against HepG2, at 10uM. The class given is cell-based. The arrangement: test concentration 10 uM, cell line HepG2-A16-CD81EGFP. As to conditions: human, HepG2-A16-CD81EGFP cells; read-out: INHIBITION
In short, it runs like this:
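Uninfected HepG2-A16-CD81EGFP cells, 3 × 10^3 per well, 1536-well, plated on prespotted compound at 10 μM final, parasite-free screening media added to match infected plates; puromycin 10 μM positive, DMSO 0.5% negative; run in parallel with 48 h PbLuc assay at 37 °C, 5% CO2; viability by CellTiter-Glo luminescence, normalized to controls.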
In the case of `CS(=O)(=O)N1CC[C@@H](CC(=O)O)[C@@H](CC2=NCCc3cc(F)ccc32)C1`, the cytotoxicity at 10 µM stood at 0.699%.

In the case of `O=C1C(Nc2ccc3nccnc3n2)CCN1c1ccccc1F` (stereo not given), the cytotoxicity at 10 µM was -10%.

With `Cc1occc(=O)c1OCc1noc(C(=O)NC(C)C)n1`, the cytotoxicity at 10 µM stood at 4.6%.

As to `CS(=O)(=O)N1CCCC(n2nnn(-c3ccccc3)c2=O)C1` (stereo not given), the cytotoxicity at 10 µM is -6.17%.

Turning to `CCc1cnc(CN(C(C)=O)C2CCN(CCN3CCCCC3)C2)o1` (stereo not given), the cytotoxicity at 10 µM was -3.63%.

Turning to `O=C(NC1CC1)[C@H]1CC[C@@H]2[C@@H](CCN2c2ncc(F)cn2)O1`, the cytotoxicity at 10 µM was -1.65%.

Turning to `CS(=O)(=O)c1cc(Cl)cnc1C1CCCN(C(=O)C2CCOCC2)C1` (stereo not given), the cytotoxicity at 10 µM turned out to be 4.34%.

`CCS(=O)(=O)N1CCc2c(CN(C)Cc3ccco3)cncc2C1`: the cytotoxicity at 10 µM is -4.85%.

Regarding `CCN(Cc1cc(-c2ccccn2)no1)C1CCS(=O)(=O)C1` (stereo not given), the cytotoxicity at 10 µM is -14.9%.

As to `Cn1ccnc1CN1CCN(Cc2noc(C3CC3)n2)CC1`, the cytotoxicity at 10 µM is -1.85%.

Regarding `CCCn1nc2c(cc1=O)CN(Cc1cc(C)on1)CC2`, the cytotoxicity at 10 µM is -13.9%.

In the case of `COC(=O)CCn1ccc(=O)c2ccccc21`, the cytotoxicity at 10 µM is -6.84%.

In the case of `Cc1ccc(OCC(O)CN(C)CC(=O)NC(C)C)c(C)c1` (stereo not given), the cytotoxicity at 10 µM was -7.55%.

With `Cc1ccnc(Cn2cc(-c3cccc(C(C)N(C)C)c3)nn2)c1` (stereo not given), the cytotoxicity at 10 µM worked out at 1.74%.

With `O=C(N1CCCC1)N1CCC2(CC1)COCCN(Cc1cccnc1)C2`, the cytotoxicity at 10 µM was -77.3%.

As for `Nc1cc(CCCNC(=O)NC2CC2)nn1-c1ccccc1`, the cytotoxicity at 10 µM was 1.54%.

`Cn1nccc1C(=O)N1CCN(C(=O)C2CCC2)[C@@H]2CS(=O)(=O)C[C@@H]21`: the cytotoxicity at 10 µM amounted to 4.86%.

Take `O=C(NCCCC(=O)N1CCN(CC2CC2)c2ccccc21)C1CC1`: the cytotoxicity at 10 µM was -9.59%.

`CC(C)C(NC(=O)c1ccco1)C(=O)N1CCC2(CC1)OCCO2` (stereo not given): the cytotoxicity at 10 µM came to 6.05%.

As for `COc1ccc2c(c1)OC1(CCN(Cc3ccc(F)cc3)CC1)CC2=O`, the cytotoxicity at 10 µM stood at 9.09%.

Consider `O=c1[nH]c2c(c(=O)n1C1CCCCC1)CCC2NCCc1ccccc1` (stereo not given), for which the cytotoxicity at 10 µM is -6.91%.

As to `Cc1nc(CNC(=O)NC2CCN(c3ncccn3)CC2)cs1`, the cytotoxicity at 10 µM was -141%.

Consider `Cn1ccc(C(=O)N2CCC(c3cc(CCO)n(C)n3)C2)n1` (stereo not given), for which the cytotoxicity at 10 µM is -3.69%.

In the case of `CC(C)N(C(=O)Cn1c(-c2ccco2)cc2cccnc21)C(C)C`, the cytotoxicity at 10 µM was -4.32%.

On to `C[C@@H](O)[C@H](NC(=O)c1csc2nc(-c3ccccc3F)cn12)C(N)=O`, for which the cytotoxicity at 10 µM was determined as 2.37%.

Regarding `CCN(CC)C(CNC(=O)c1ccc(-n2cncn2)cc1)c1ccsc1` (stereo not given), the cytotoxicity at 10 µM was -141%.

Take `COc1ccccc1C(C)CC(=O)N1CCN(S(N)(=O)=O)CC1` (stereo not given): the cytotoxicity at 10 µM was -51.3%.

In the case of `Cc1ccc(S(=O)(=O)CCC(=O)N(C)Cc2cnn(C)c2)cc1`, the cytotoxicity at 10 µM was -2.9%.

For `Cc1ccoc1C(=O)N1CCOCC2(CCN(c3ncccn3)C2)C1` (stereo not given), the cytotoxicity at 10 µM was -7.23%.

`Cc1cc(C)n(CC2CN(CC(=O)Nc3nncs3)CCO2)n1` (stereo not given): the cytotoxicity at 10 µM is -2.97%.

Turning to `CNS(=O)(=O)CCCN1CCCN(Cc2ccccc2)CC1C` (stereo not given), the cytotoxicity at 10 µM amounted to 9.77%.

Regarding `CC(Cn1cccn1)n1cnc2cccc(Cl)c2c1=O` (stereo not given), the cytotoxicity at 10 µM was -5.41%.

With `Cc1cnn(CC2CCCN2C(=O)c2cc3ccccc3[nH]c2=O)c1` (stereo not given), the cytotoxicity at 10 µM came to 2.38%.

Consider `CC(C)c1cc(NC(=O)CN2CCNC(=O)C2)on1`, for which the cytotoxicity at 10 µM is -11.6%.

For `O=C(c1ccco1)N1CC[C@@H](N2CCOCC2)[C@@H]1Cc1ccncc1`, the cytotoxicity at 10 µM is -78.2%.

Take `O=C(c1cn(-c2ccccc2C(F)(F)F)nn1)N1CCSCC1`: the cytotoxicity at 10 µM was -0.111%.

On to `CN(C)CC(C)(C)Cn1cnc(-c2ccccc2)c1-c1cccc(O)c1`, for which the cytotoxicity at 10 µM is -5.53%.

`O=C(CC1CC1)NCc1cn2c(n1)CN(CC1CC1)CC2`: the cytotoxicity at 10 µM was 4.17%.

`CCCc1cc(C(=O)N[C@@H](CO)[C@@H](O)c2ccccc2)n(C)n1`: the cytotoxicity at 10 µM was 4.76%.

For `Cc1nnc(CN2CCN(CC(O)c3ccccc3)CC2)o1` (stereo not given), the cytotoxicity at 10 µM is -18.9%.

Turning to `CN1CCCC1CCn1ccnc1-c1nc2ccccc2[nH]1` (stereo not given), the cytotoxicity at 10 µM turned out to be 5.47%.

As for `Cc1ccc(NC2CCN(C(=O)CCNS(C)(=O)=O)CC2)nn1`, the cytotoxicity at 10 µM is -5.58%.

On to `O=C1CC(c2ccccc2)c2c(n3ccsc3nc2=O)N1` (stereo not given), for which the cytotoxicity at 10 µM was -4.74%.

For the compound `CC(C)Oc1ccc(CN2CCC(c3n[nH]c4ncccc34)CC2)cc1`, the cytotoxicity at 10 µM was -21.4%.

In the case of `Cn1c(C(=O)N2CCC(C3OCCO3)CC2)c(Cl)c2ccccc21`, the cytotoxicity at 10 µM stood at 13.7%.

As to `Cc1cnc(N)c(C(=O)C2CCN(C(=O)c3cnc(C)cn3)CC2)c1`, the cytotoxicity at 10 µM was -19.7%.

Consider `Cc1noc(C)c1C(=O)Nc1ccc2ncn(CC(C)C)c(=O)c2c1`, for which the cytotoxicity at 10 µM is 8.75%.

Take `Cc1cccc(N2CCC(NCc3cnc(C4CCC4)s3)CC2)n1`: the cytotoxicity at 10 µM was found to be 6.08%.

As to `O=C(CCc1cc(O)no1)N1CCCC(COc2ccc(F)cc2)C1` (stereo not given), the cytotoxicity at 10 µM is 2.47%.

Regarding `O=C(COc1ccccc1Br)N1CCOc2ccncc21`, the cytotoxicity at 10 µM was 5.13%.

Turning to `O=C(CCCOCc1ccccc1)N1CCCC(c2ncc[nH]2)C1` (stereo not given), the cytotoxicity at 10 µM is 8.54%.

`CC(=O)N1CCN(c2cc(-n3cnc(C)c3C)nc(C)n2)CC1`: the cytotoxicity at 10 µM came out at 0.727%.

With `CN(C)C(c1ccccn1)C1CCC(CNC(=O)C2CCCC2)CC1` (stereo not given), the cytotoxicity at 10 µM stood at 10.5%.

For the compound `CC(C)c1nnc2ccc(N3CCC(C(=O)NC4CC4)CC3)nn12`, the cytotoxicity at 10 µM is -5.01%.

Turning to `O=C(Cc1cccnc1)N1CCC(OCc2ccccc2)CC1`, the cytotoxicity at 10 µM was -1.96%.

Take `CS(=O)(=O)N1CCOC2(CCCN(c3ncc(F)cn3)C2)C1` (stereo not given): the cytotoxicity at 10 µM was found to be 5.98%.

Take `CCc1ccc(S(=O)(=O)Nc2ccc(F)cc2C(=O)O)s1`: the cytotoxicity at 10 µM was 3.69%.

Take `O=C(c1ccsc1)N1CCO[C@@H]2CN(Cc3nccs3)C[C@@H]2C1`: the cytotoxicity at 10 µM was -108%.

Turning to `CC(CCNC(=O)NCCNc1cnccn1)c1ccccc1` (stereo not given), the cytotoxicity at 10 µM was -4.08%.

For the compound `CCn1ccnc1CN1CCOC(CNc2cccnn2)C1` (stereo not given), the cytotoxicity at 10 µM amounted to 0.762%.

For the compound `CC(C#N)CSc1ccccc1NCC(=O)NCc1ccccc1` (stereo not given), the cytotoxicity at 10 µM was -7.89%.

Turning to `CC(C)c1noc(C[S+]([O-])CC(=O)Nc2cc(F)ccc2F)n1` (stereo not given), the cytotoxicity at 10 µM amounted to 8.15%.

Consider `c1cnc(N2CC[C@@H]3CN(Cc4ccncc4)CCO[C@@H]3C2)nc1`, for which the cytotoxicity at 10 µM worked out at 5.53%.

With `CC1CCC(N2CCC(NS(=O)(=O)CCOC(C)C)CC2)CC1` (stereo not given), the cytotoxicity at 10 µM was -0.45%.

For the compound `O=C(CCc1ccccc1)N1CCCCC1C1OCCO1` (stereo not given), the cytotoxicity at 10 µM was -45.1%.

In the case of `CC(NC(=O)CCOc1ccc(F)cc1)c1nnc2n1CCCCC2` (stereo not given), the cytotoxicity at 10 µM is -8.71%.

As to `COCCC1CCCCN1C(=O)c1coc(COc2ccccc2F)n1` (stereo not given), the cytotoxicity at 10 µM came out at 3.97%.

Consider `O=C(NCCSCc1ccc(Br)s1)C1CCCN(C(=O)c2cccs2)C1` (stereo not given), for which the cytotoxicity at 10 µM is -1.79%.

In the case of `CCN(CC)C(=O)c1c(Cl)cnn1CC`, the cytotoxicity at 10 µM is -12.3%.

On to `Cn1cc(C(=O)N2CCCC(C(=O)CCc3ccccc3)C2)cn1` (stereo not given), for which the cytotoxicity at 10 µM was -5.16%.
